Calls of active or inactive are those of the source.
Key:
[1] = target: Replicase polyprotein 1ab (Severe acute respiratory syndrome coronavirus 2) (UniProt P0DTD1); assay: Inhibition of SARS-COV2 main protease mediated cytotoxicity against human A549 cells transfected with pCMV3-2019-nCoV-3CLpro plasmid assessed as increase in cell number at 5 uM measured at 48 hrs by Nucblue dye based microscopic analysis
In short: (§1)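 HepG2 or A549 cells (3×10^5) were lipofected 16 h after seeding with 3 µg pCMV3-2019-nCoV-3CLpro in serum-free DMEM for 8 h, then grown in complete medium for 12 h. Cells were trypsinised and 1×10^4 replated with hygromycin B (200 µg) plus compound or E64 (5 µM) for 48 h. NucBlue (Hoechst 33342) was added for 30 min at 37 °C, then imaging and hemocytometer counts against nontransfected cells.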

[2] = target: Replicase polyprotein 1ab (Severe acute respiratory syndrome coronavirus 2) (UniProt P0DTD1); assay: Inhibition of SARS-COV2 main protease mediated cytotoxicity against human HepG2 cells transfected with pCMV3-2019-nCoV-3CLpro plasmid assessed as increase in cell number at 5 uM measured at 48 hrs by Nucblue dye based microscopic analysis; in short: as §1
[3] = target: Replicase polyprotein 1ab (Severe acute respiratory syndrome coronavirus 2) (UniProt P0DTD1); assay: Inhibition of SARS-COV2 main protease mediated cytotoxicity against human A549 cells transfected with pCMV3-2019-nCoV-3CLpro plasmid assessed as increase in cell number and measured at 48 hrs by calcien AM staining based microscopic analysis
In short: (§2)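 3-D organoid-like culture: pCMV3-2019-nCoV-3CLpro-transfected or nontransfected HepG2 or A549 cells (3000 cells/µL) were mixed 1:1 with growth factor-reduced Matrigel, with drug-containing medium added at the same time. Viable cells were imaged after calcein AM staining. Organoids were then melted on ice, pelleted, trypsinised and counted by hemocytometer.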

[4] = target: Replicase polyprotein 1ab (Severe acute respiratory syndrome coronavirus 2) (UniProt P0DTD1); assay: Inhibition of SARS-COV2 main protease mediated cytotoxicity against human HepG2 cells transfected with pCMV3-2019-nCoV-3CLpro plasmid assessed as increase in cell number and measured at 48 hrs by calcien AM staining based microscopic analysis; in short: as §2
[5] = target: T1, Replicase polyprotein 1ab (Severe acute respiratory syndrome coronavirus 2, UniProt P0DTD1); assay: Inhibition of recombinant SARS-COV2 main protease expressed in Escherichia coli Rosetta cells using DABCYL-KTSAVLQSGFRKME-EDANS as substrate pre-incubated for 60 mins followed by substarte addition by FRET-based assay
In short: (§3)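 FRET assay with purified E. coli-expressed MPro (0.5 µM) in 50 mM Tris pH 7.4 with 2 µM EDTA and no DTT. MPro was preincubated 60 min at 37 °C with a range of inhibitor concentrations, with 5 mM GSH added for line 12. IC50 came from initial rates.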

[6] = target: Replicase polyprotein 1ab (Severe acute respiratory syndrome coronavirus 2) (UniProt P0DTD1); assay: Inhibition of SARS-COV2 main protease mediated cytotoxicity against human A549 cells transfected with pCMV3-2019-nCoV-3CLpro plasmid assessed as increase in cell number measured at 48 hrs in presence of buthionine sulfoximine by Nucblue dye based microscopic analysis
In short: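 Transfected A549 cells were pretreated with 500 µM buthionine sulfoximine. At 20 h post-transfection, compound or E64 (5 µM) was added with 1 mM BSO. After 48 h, cells were stained with NucBlue (Hoechst 33342), imaged and counted, with nontransfected cells handled identically.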

[7] = target: Replicase polyprotein 1ab (Severe acute respiratory syndrome coronavirus 2) (UniProt P0DTD1); assay: Inhibition of SARS-COV2 main protease mediated cytotoxicity against human A549 cells transfected with pCMV3-2019-nCoV-3CLpro plasmid assessed as GSH level measured at 48 hrs in presence of buthionine sulfoximine by Nucblue dye based microscopic analysis; format: cell-based
[8] = target: Replicase polyprotein 1ab (Severe acute respiratory syndrome coronavirus 2) (UniProt P0DTD1); assay: Binding affinity to recombinant SARS-COV2 main protease expressed in Escherichia coli Rosetta cells at 2 uM measured after 16 hrs by LC-MSMS analysis based equilibrium dialysis method
In short: (§4)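 Purified His-GST-tagged MPro expressed in E. coli Rosetta and released with HRV3C protease. MPro (30 µg) in 50 mM potassium phosphate pH 7.5 with 2 µM compound was dialysed against the same solution without protein (3.5 kDa cutoff) for 16 h at room temperature. Drug in the dialysate was quantified by LC-MS or LC-MS/MS against a no-protein control. The dialyser contents were then denatured and drug re-measured.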

[9] = target: Replicase polyprotein 1ab (Severe acute respiratory syndrome coronavirus 2) (UniProt P0DTD1); assay: Inhibition of recombinant SARS-COV2 main protease expressed in Escherichia coli Rosetta cells at 0.5 uM using DABCYL-KTSAVLQSGFRKME-EDANS as substrate pre-incubated for 60 mins followed by substarte addition and measured at 30 min by FRET-based assay relative to control
In short: (§5)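 Time-course variant of the FRET assay: fixed inhibitor concentration with preincubation times varied (5–120 min, 37 °C) in 50 mM Tris pH 7.4 with 2 µM EDTA. Conditions were 0.5 µM MPro with 5 µM inhibitor, or 0.25 µM MPro with 0.5 µM inhibitor.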

[10] = target: Replicase polyprotein 1ab (Severe acute respiratory syndrome coronavirus 2) (UniProt P0DTD1); assay: Inhibition of recombinant SARS-COV2 main protease expressed in Escherichia coli Rosetta cells at 5 uM using DABCYL-KTSAVLQSGFRKME-EDANS as substrate pre-incubated for 60 mins followed by substarte addition measured at 5 min by FRET-based assay relative to control; in short: as §5
[11] = target: T1, Replicase polyprotein 1ab; assay: Inhibition of recombinant SARS-COV2 main protease expressed in Escherichia coli Rosetta cells using DABCYL-KTSAVLQSGFRKME-EDANS as substrate pre-incubated for 60 mins followed by substarte addition measured at 30 min in presence of GSH by FRET-based assay; in short: as §3
[12] = target: Replicase polyprotein 1ab (Severe acute respiratory syndrome coronavirus 2) (UniProt P0DTD1); assay: Binding affinity to recombinant SARS-COV2 main protease expressed in Escherichia coli Rosetta cells at 2 uM measured after 16 hrs by LC-MS analysis based equilibrium dialysis method; in short: as §4

## CC1=C(C)C(=O)O[C@@H]([C@@H](C)[C@@]2(O)CC[C@H]3[C@@H]4[C@@H]5O[C@@H]5[C@@]5(O)CC=CC(=O)[C@]5(C)[C@H]4CC[C@@]32C)C1 [WITHANONE]
[1]
  inhibition: Active
[2]
  inhibition: Active
[3]
  inhibition: Active
[4]
  inhibition: Active
[5]
  IC50: 1.8 µM
[6]
  inhibition: Active
[7]
  inhibition: Active
[8]
  Activity: Active

## CC(C)C[C@H](NC(=O)[C@H]1O[C@@H]1C(=O)O)C(=O)NCCCCN=C(N)N
[1]
  inhibition: Active
[2]
  inhibition: Active
[6]
  inhibition: Active

## CC1=C(CO)C(=O)O[C@@H]([C@@H](C)[C@H]2CC[C@H]3[C@@H]4C[C@H]5O[C@]56[C@@H](O)C=CC(=O)[C@]6(C)[C@H]4CC[C@]23C)C1 [WITHAFERIN A]
[1]
  inhibition: Active
[9]
  inhibition: 80%
[2]
  inhibition: Active
[3]
  inhibition: Active
[4]
  inhibition: Active
[10]
  inhibition: 100%
[11]
  IC50: 0.63 µM
[5]
  IC50: 0.54 µM
[12]
  Activity: Active
[6]
  inhibition: Active
[7]
  inhibition: Active

Source: ChEMBL document CHEMBL5137122, “The Natural Products Withaferin A and Withanone from the Medicinal Herb Withania somnifera Are Covalent Inhibitors of the SARS-CoV-2 Main Protease” (J Nat Prod, 2022)
